Shown are actives, neighbours in structure and some others; about 1.9% of the full set was active somewhere.
M5 ag: human M5 muscarinic receptor agonists, primary screen, CHO-K1 cells, Fluo-8 calcium fluorescence; Muscarinic acetylcholine receptor M5 (Homo sapiens), P08912; CHO-K1 hM5 cells; 0% DMSO wells, 100% maximal acetylcholine response; activation, % at 3 µM; actives 0.19% (n = 360,000); AID 624037, 2012;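 active = activation above the run's mean over test compounds plus 3 SD, cut at about 23% in these data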;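 also: signal is peak over basal fluorescence ratio across the kinetic read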
Target sequence (P08912 whole entry, looked up): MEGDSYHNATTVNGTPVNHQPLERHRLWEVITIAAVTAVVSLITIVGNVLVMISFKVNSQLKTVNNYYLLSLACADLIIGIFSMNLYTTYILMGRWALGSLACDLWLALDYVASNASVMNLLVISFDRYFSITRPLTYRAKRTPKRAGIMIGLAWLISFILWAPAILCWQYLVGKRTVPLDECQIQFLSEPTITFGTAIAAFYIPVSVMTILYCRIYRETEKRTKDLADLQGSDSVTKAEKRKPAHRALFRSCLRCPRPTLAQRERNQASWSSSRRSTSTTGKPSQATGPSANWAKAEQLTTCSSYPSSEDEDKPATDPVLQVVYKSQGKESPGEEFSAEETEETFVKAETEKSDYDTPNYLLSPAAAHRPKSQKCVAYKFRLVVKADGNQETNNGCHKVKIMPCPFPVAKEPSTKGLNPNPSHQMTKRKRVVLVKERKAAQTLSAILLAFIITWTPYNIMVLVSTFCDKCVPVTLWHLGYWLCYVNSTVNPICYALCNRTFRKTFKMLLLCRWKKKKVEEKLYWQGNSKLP
M5 PAM: human M5 muscarinic receptor positive allosteric modulators, primary screen, CHO-K1 cells, Fluo-8 calcium fluorescence | Muscarinic acetylcholine receptor M5 (Homo sapiens), P08912 | CHO-K1 hM5, ACh EC20 PAM; 0% = ACh EC20, 100% = ACh EC100 | activation, % at 3 µM | actives 0.3% (n = 360,000) | AID 624038, 2012;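 active = activation above the run cutoff, the mean activation of all test compounds plus 3 SD, cut at about 18% in these data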
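System: CHO-K1 hM5 cells. Reagent: acetylcholine, EC20 level. Compound dosing: single dose, 3 µM nominal final test concentration. Timing: Post-acetylcholine fluorescence recording 140 s. Detection: Fluo-8 calcium fluorescence. Read-out: % activation, ACh-normalized. Benchmarks: ACh EC20 and EC100 wells. Repeats: singlicate, one well per test compound.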
M4 ag: human M4 muscarinic receptor agonists, primary screen, CHO-K1 cells, Fluo-8 calcium fluorescence; Muscarinic acetylcholine receptor M4 (Homo sapiens), P08173; CHO-K1 hM4/Gqi5; vehicle 0%, full acetylcholine response 100%; activation, % at 3 µM; actives 0.14% (n = 360,000);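 active = activation above the run mean over all test wells plus 3 SD, cut at about 32% in these data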;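 also: peak over basal fluorescence ratio per well then scaled between controls; 0% = DMSO wells and 100% = acetylcholine at EC100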
CHRM5 antagonist: human M5 muscarinic receptor antagonists, primary screen, CHO cells, Fluo-8 calcium fluorescence | Muscarinic acetylcholine receptor M5 (Homo sapiens), P08912 | CHO-hM5 cells, ACh EC80 | inhibition, % at 3 µM | actives 0.59% (n = 360,000) | AID 624040, 2012;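 active = inhibition above a per-plate cutoff, the mean of that plate's test compounds plus 3 SD, cut at about 27% in these data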;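 also: 0% = acetylcholine EC80 with DMSO and 100% = DMSO without agonist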
CHRM4 antagonist: human M4 muscarinic receptor antagonists, primary screen, CHO cells, Fluo-8 calcium fluorescence. inhibition, % at 3 µM. CHO-hM4 cells, ACh EC80. AID 624125, 2012. actives 0.73% (n = 360,000);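 active = inhibition above its plate's cutoff, the mean inhibition of sample wells plus 3 SD, cut at about 27% in these data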;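 also: 0% = acetylcholine EC80 with DMSO and 100% = DMSO without agonist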
M4 PAM: human M4 muscarinic receptor positive allosteric modulators, primary screen, CHO-K1 cells, Fluo-8 calcium fluorescence; CHO-K1 hM4/Gqi5, ACh EC20; 0% = ACh EC20, 100% = maximal ACh; activation, % at 3 µM; actives 0.4% (n = 360,000); AID 624126, 2012;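 active = activation above its plate's cutoff, the mean activation of sample wells plus 3 SD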
* = called active by the depositor.

SMILES	M5 ag	M5 PAM	M4 ag	CHRM5 antagonist	CHRM4 antagonist	M4 PAM
CCn1c(C)nc2cc(S(=O)(=O)C(F)(F)C(F)C(F)(F)F)ccc21 (centres undefined)	7	-14	14	27*	4	-10
CSc1cccc(CN2CCC(Oc3cccc(C(=O)N4CCCC4)c3)CC2)c1	-8	-15	4	28*	-3	-11
Cc1ccc2nc(C)cc(C(=O)NC3CCCCCC3)c2c1	5	-7	2	-4	-19	25*
COc1cc(-c2cc(C(=O)NCc3ccco3)c3ccccc3n2)cc(OC)c1OC	1	-11	15	13	6	-8
CCNS(=O)(=O)c1ccc(CCC(=O)Nc2ccc(C(=O)OC)cc2)cc1	1	-2	4	3	-7	29*
CCN1/C(=C/c2cc[n+](CCCS(=O)(=O)[O-])c3ccccc23)Sc2ccccc21	-1	5	0	0	2	1
C#CCOCCOCCOCCNc1nc(N2CCN(C(=O)CCCCCCCCCCNC(=O)[C@H](CCCCN)n3cc(C)nn3)CC2)nc(N2CCN(C(=O)CCCCCCCCCCNC(=O)[C@@H]([C@H](C)O)n3cc(C)nn3)CC2)n1	-10	0	22	9	2	-4
CCNC(=S)NNC(=O)c1csc2c1CCCC2	1	5	2	-2	-6	20*
CCn1c(NC(=O)C(C)C)c(-c2cccs2)c(=O)c2ccccc21	6	5	1	-3	-6	-2
Cc1ccc(NS(=O)(=O)c2cc([N+](=O)[O-])ccc2NNC(=S)Nc2cc(C)ccc2C)c(C)c1	0	-19	4	37*	13	-11
CC(=O)N1CCN(S(=O)(=O)c2cccc(C(=O)OCc3cccc(F)c3)c2)CC1	7	-12	11	3	8	-8
CCCCN(C(=O)CCC(=O)Nc1cc(C)on1)C(C(=O)NC1CCCC1)c1ccc(F)cc1 (centres undefined)	-1	20*	1	-13	-3	-3
CN1CCN(c2ccccc2/C=C2/C(=O)Nc3ccccc32)CC1	-9	-19	2	83*	21	-16
CCc1ccc(OCCCCN(C)Cc2ccccc2)cc1	-15	-6	1	18	30*	-16
Oc1ccc(N=Nc2c(O)ccc3ccccc23)cc1	1	-2	1	10	12	31*
CC(C)n1c(/N=C/c2ccccc2O)nc2ccccc21	0	21*	1	-9	-8	0
O=C(N/N=C/c1ccc(O)cc1)c1ccc(COc2cc(Cl)ccc2Cl)o1	35*	-6	25	12	20	-9
CC1CCCN(C(=O)CSc2ncccn2)C1 (centres undefined)	-1	6	1	-6	-2	0
CCCCn1nnnc1C(c1cc2ccccc2o1)N1CCN(c2c(C)cccc2C)CC1 (centres undefined)	0	-5	0	2	-1	4
Cc1ccc(CCNC(=O)CCn2ccc3cc(S(=O)(=O)N4CCCC4)ccc32)cc1	-2	3	1	2	-2	-3
O=C1CC(=C(c2ccccc2)c2ccccc2)C(=O)N1CCCN1CCN(c2cccc(Cl)c2)CC1	-8	-22	-1	3	28*	-22
COc1cc2c(c(OC)c1OC)CC(=O)N(C)CC2	-7	-9	1	-3	33*	-31
COC(=O)CSc1nc(-c2cccs2)ccc1C#N	-4	-8	4	3	74*	-30
Cc1ccc(C(=O)Nc2ncc([N+](=O)[O-])s2)cc1	2	-19	15	32*	5	-6
C[N+]1(CC#CC(O)(c2ccccc2)c2ccccc2)CCCC1	-8	-18	0	99*	99*	-18
SMILES	M5 ag	M5 PAM	M4 ag	CHRM5 antagonist	CHRM4 antagonist	M4 PAM
O=C(C(Cl)Cl)N1CC2CCC(CC2)C1	-9	18*	0	-9	-4	2
CCOC(=O)C1(CCCc2ccccc2)CCN(C2CCSCC2)CC1	-11	-21	3	30*	8	-20
CSc1ccc(CN(C)C(=O)C(c2ccccc2)c2ccccc2)cc1	-2	-3	5	3	1	-11
N#CC1(NC(=O)COC(=O)C23CC4CC(CC(O)(C4)C2)C3)CCCCC1	-1	-3	1	3	0	-1
COc1ccc(S(=O)(=O)NCC2CCCN(C(=O)CCC(F)(F)F)C2)cc1 (centres undefined)	14	39*	0	11	-7	-6
CCCc1nnc(NC(=O)c2ccncc2)s1	2	-2	0	-3	2	0
O=[N+]([O-])c1ccc(O)c(/C=N/n2cnnc2)c1	2	5	3	2	10	5
COC(=O)c1cc(CNC(=O)Cc2ccsc2)ccc1OC	-2	-3	-1	10	98*	-22
CC(O)CN(C)CC/C=C1/c2ccccc2CSc2ccccc21 (centres undefined)	-8	-22	1	25	19	-14
CC(C)Cn1c(-c2ccc(F)cc2)n[nH]c1=S	-10	-4	-1	3	18	-11
O=C(COc1ccc(Br)cc1)N1CCOCC1	0	18*	1	-19	-11	4
O=[N+]([O-])c1ccc(-n2nncc2-c2ccccc2)cc1	-18	19*	0	-9	-8	-10
OCC1(Cc2ccccc2)CCCN(Cc2cn[nH]c2-c2ccccc2)C1 (centres undefined)	-2	-17	15	32*	3	-11
COC(=O)c1cccc(NC(=O)CCN2C(=O)NC(C)(C)C2=O)c1	1	-1	0	-5	-7	8
CCOc1ccc(/C=C2\CCCc3c2nc2ccccc2c3C(=O)O)cc1OC	249*	-24	78*	17	16	-18
CCN(CC)C(=O)n1cnc(-c2ccccc2)c1-c1ccccc1	1	-5	2	4	8	-3
CCS(=O)(=O)N1CCC(NC(C)=O)(c2ccccc2)CC1	-2	-4	0	2	9	-2
N#Cc1ccc(NC(=O)Nc2ccc(Oc3ccc(NC(=O)Nc4ccc(C#N)cc4)cc3)cc2)cc1	3	-15	12	12	2	-2
COc1ccccc1C(=O)NCC(=O)NNC(=O)C1COc2ccccc2O1 (centres undefined)	3	6	1	-6	0	14
